We go through six compounds from PubChem BioAssay AID602416 (Sanford-Burnham Center for Chemical Genomics, 2012).

Calls of active or inactive are those of the source.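 Rule for the calls: active = mean EC50 at or below 20 µM; inactive = the rest.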

This assay concerns the target CHO-XBP1 luciferase reporter, IRE1-XBP1 activation, luminescence. Nature of the assay: activators of IRE1-XBP1 adaptive UPR arm, SAR follow-up, counter-screen for apoptotic UPR arm activator project, CHO-XBP1 cells, luminescence, set 3 (AID 602416). Put shortly:
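Material: CHO cells stably expressing XBP1 luciferase reporter, IRE1-XBP1 arm | Probe or stimulus: Test wells lacking tunicamycin | Times: Compound exposure 6 h at 37 °C | Detection: Steady-Glo luminescence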
By EC50 is commonly meant the midpoint of the concentration-response curve. On to `O=C(Nc1ccc(S(=O)(=O)N2CCCCC2)cc1)c1ccc([N+](=O)[O-])o1`, for which the EC50 is > 80 µM (inactive). For `O=C(Nc1ccc(S(=O)(=O)N2CCC(F)CC2)cc1)c1ccc([N+](=O)[O-])o1` the value was > 80 µM (inactive). For `O=C(Nc1ccc(S(=O)(=O)N2CCC(Cl)CC2)cc1)c1ccc([N+](=O)[O-])o1` the value was > 80 µM (inactive); for `CC1(C)CCN(S(=O)(=O)c2ccc(NC(=O)c3ccc([N+](=O)[O-])o3)cc2)CC1`, > 80 µM (inactive); for `CC1CCN(S(=O)(=O)c2ccc(NC(=O)c3ccc([N+](=O)[O-])o3)cc2)CC1`, > 80 µM (inactive).

On to `CC(C)(C)C1CCN(S(=O)(=O)c2ccc(NC(=O)c3ccc([N+](=O)[O-])o3)cc2)CC1`, for which the EC50 was > 80 µM (inactive).
